Source: ChEMBL document CHEMBL1821591, “Cytotoxic bipyridines from the marine-derived actinomycete Actinoalloteichus cyanogriseus WH1-2216-6” (J Nat Prod, 2011)
≈ marks a conversion by molar mass, not a printed value.

Tests used:
Candida albicans = experiment: Antimicrobial activity against Candida albicans after 24 hrs by agar dilution method; type: functional
Escherichia coli = experiment: Antimicrobial activity against Escherichia coli after 24 hrs by agar dilution method; type: functional
Klebsiella aerogenes = experiment: Antimicrobial activity against Aerobacter aerogenes after 24 hrs by agar dilution method; type: functional
Pseudomonas aeruginosa = experiment: Antimicrobial activity against Pseudomonas aeruginosa after 24 hrs by agar dilution method; type: functional
A549 = experiment: Cytotoxicity against human A549 cells after 24 hrs by SRB assay; type: functional, cell-based; details: A549, 24 h
HL-60 = experiment: Cytotoxicity against human HL60 cells after 72 hrs by MTT assay; type: functional, cell-based; details: HL-60, 72 h
Summary of the method: (§1)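 MTT read-out on HL-60, K562 and KB; activity expressed as IC50 in μM.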

K562 = experiment: Cytotoxicity against human K562 cells after 72 hrs by MTT assay; type: functional, cell-based; details: K562, 72 h; summary of the method: as §1
KB = experiment: Cytotoxicity against human KB cells after 72 hrs by MTT assay; type: functional, cell-based; summary of the method: as §1

| MIC (Candida albicans) [µM] | MIC (Pseudomonas aeruginosa) [µM] | SMILES | MIC (Escherichia coli) [µM] | MIC (Klebsiella aerogenes) [µM] | IC50 (A549) [nM] | IC50 (HL-60) [nM] | IC50 (K562) [nM] | IC50 (KB) [nM] |
| --- | --- | --- | --- | --- | --- | --- | --- | --- |
| 1.2 | 3.8 | O=C(O)c1cn(C2CC2)c2cc(N3CCNCC3)c(F)cc2c1=O [CIPROFLOXACIN LACTATE] | – | 0.94 | – | – | – | – |
| 21.8 (≈ 5 µg/mL) | 21.8 (≈ 5 µg/mL) | COc1cc(/C=N/O)nc(-c2ccccn2)c1 [CAERULOMYCIN A] | 10.9 (≈ 2.5 µg/mL) | – | 260 | 710 | > 50000 | > 50000 |

| SMILES | MIC (Candida albicans) [µM] | MIC (Pseudomonas aeruginosa) [µM] | MIC (Escherichia coli) [µM] | MIC (Klebsiella aerogenes) [µM] | IC50 (A549) [nM] | IC50 (HL-60) [nM] | IC50 (K562) [nM] | IC50 (KB) [nM] |
| --- | --- | --- | --- | --- | --- | --- | --- | --- |
| CC(=O)N1CCN(c2ccc(OCC3COC(Cn4ccnc4)(c4ccc(Cl)cc4Cl)O3)cc2)CC1 (centres undefined) [KETOCONAZOLE] | 1.2 (≈ 0.638 µg/mL) | 3.8 (≈ 2.02 µg/mL) | 1.9 (≈ 1.01 µg/mL) | 0.94 (≈ 0.5 µg/mL) | – | – | – | – |
